E-selectin induc: E-selectin induction in HUVECs, primary screen, imaging, HUVEC, immunofluorescence imaging, single point; P16581; normalized: neutral wells 0, TNF-alpha wells 100; activation, % at 7.58 µM; 260,000 compounds, 0.37% hits;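 active means mean E-selectin-positive cell signal at least 10% of the positive control, reached in at least 60% of replicates, without over 20% cell loss; inconclusive means no rule given, readout overlaps actives, possibly toxicity-flagged; inactive means the rest, including those meeting only one limit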
Target sequence (P16581 whole entry, looked up): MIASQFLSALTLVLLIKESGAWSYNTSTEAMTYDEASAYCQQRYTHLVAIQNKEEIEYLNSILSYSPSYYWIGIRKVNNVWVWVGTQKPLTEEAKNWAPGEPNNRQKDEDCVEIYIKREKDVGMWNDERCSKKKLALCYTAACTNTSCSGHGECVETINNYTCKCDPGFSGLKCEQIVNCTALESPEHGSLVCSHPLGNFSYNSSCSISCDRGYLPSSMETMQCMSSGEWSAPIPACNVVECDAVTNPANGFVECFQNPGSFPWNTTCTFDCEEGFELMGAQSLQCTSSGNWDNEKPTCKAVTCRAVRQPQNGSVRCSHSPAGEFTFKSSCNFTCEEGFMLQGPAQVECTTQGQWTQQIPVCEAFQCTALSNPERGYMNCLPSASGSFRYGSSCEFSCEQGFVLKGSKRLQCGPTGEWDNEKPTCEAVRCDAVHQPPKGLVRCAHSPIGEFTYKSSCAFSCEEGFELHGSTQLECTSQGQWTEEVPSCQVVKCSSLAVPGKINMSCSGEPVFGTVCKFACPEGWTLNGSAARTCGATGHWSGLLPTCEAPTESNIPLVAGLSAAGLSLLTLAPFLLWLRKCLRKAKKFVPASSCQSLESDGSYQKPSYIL
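Assay system: HUVEC, human umbilical vein endothelial cells / Amount: 3,000 HUVEC/well / Controls: TNF-alpha positive control, DMSO neutral control / Compound dosing: single concentration / Medium: EGM-2 over gelatin coat / Evaluation: percent E-selectin-positive cells / Signal: immunofluorescence imaging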
C2C12 statin: suppressors of statin myotoxicity in C2C12 myotubes, primary screen, cell-based, single point, plate reader; C2C12 myotubes + simvastatin, ATP luminescence, 48 h; scaled: DMSO 0, geranylgeraniol control 100; rescue of ATP level, % at 7.49 µM; 330,000 compounds, 0.78% hits;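 active means mean ATP rescue above about 67%, or every replicate alone reaching that limit, limit read from the data, passing the limit was not always enough; inconclusive means no clear call, values can overlap the other calls; inactive means mean under the limit and some replicate under it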;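 further: myotubes were challenged with 10 µM simvastatin during compound exposure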
DENV2 CPE: inhibitors of DENV2 cytopathic effect, primary screen, cell-based, plate reader, single concentration; CPE inhibition, % at 9.99 µM; 350,000 compounds, 1.7% hits; AID 651640, 2012; DENV2-infected cells, cytopathic effect rescue; in the data active means CPE inhibition above about 20%, passing the limit was not always enough; inconclusive means no clear call, values can overlap the other calls; tested in BHK-21 cells;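 further: 0% = median of neutral control wells and 100% = median of positive control wells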
* hit, by the source's call. This is a sample that favours compounds with a hit; in the whole collection about 2.2% have one here.

`O=C(N[C@@H]1CC[C@@H](CCNC(=O)C2CCOCC2)O[C@H]1CO)c1ccncc1` gave E-selectin induc 0, C2C12 statin -1 and DENV2 CPE 8.
`N#CCCN(Cc1ccccc1)C(=S)NC(=O)c1ccccc1` gave C2C12 statin -7.
`O=C([C@@H]1[C@@H](CO)[C@@H]2Cn3c(cccc3=O)[C@H]1N2Cc1ccccc1)N1CCCCC1` gave E-selectin induc 0, C2C12 statin -6 and DENV2 CPE 50*.
CO[C@H]1CN(C)C(=O)c2cc(NS(=O)(=O)c3ccccc3)ccc2OC[C@H](C)NC[C@H]1C was read as E-selectin induc 0, C2C12 statin 0 and DENV2 CPE 1.
For COc1ccc(S(=O)(=O)N2CC[C@@H]3[C@H]2c2cc(C#Cc4ccccc4OC)ccc2N[C@@H]3CO)cc1 the results were E-selectin induc 0, C2C12 statin -10 and DENV2 CPE 46*.
`CC(C)NC(=O)Nc1ccc2c(c1)CC(=O)N([C@@H](C)CO)C[C@@H](C)[C@H](CN(C)S(=O)(=O)c1ccc(F)cc1)O2` gave E-selectin induc 6, C2C12 statin -2 and DENV2 CPE 45*.
C[C@H](NC(=O)N(C)C[C@@H]1OCc2ccccc2-c2c(n(C)c3ccccc23)C(=O)N([C@H](C)CO)C[C@H]1C)c1ccccc1 was read as E-selectin induc 1 and C2C12 statin -6.
O=C(c1ccccc1F)N1C[C@H]2[C@@H](c3ccccc31)[C@H](CO)N2C(=O)c1ccncc1 was read as E-selectin induc 0, C2C12 statin 8 and DENV2 CPE 22*.
`C[C@H]1CN([C@@H](C)CO)C(=O)c2cc(NC(=O)CCN3CCOCC3)ccc2O[C@H]1CN(C)Cc1ccncc1` gave E-selectin induc -11, C2C12 statin -16 and DENV2 CPE -1.
Screening Cc1cc(-c2nc3ncccc3o2)ccc1NC(=O)c1ccc([N+](=O)[O-])o1 returned E-selectin induc 0, C2C12 statin -16 and DENV2 CPE 6.
C=CC[C@H](CC(=O)N[C@H](CO)Cc1ccccc1)C(=O)N[C@H](COC(=O)[C@@H](CC=C)Cc1ccc(F)cc1)Cc1c[nH]c2ccccc12 was read as C2C12 statin -13.
`C[C@H](CO)N1C[C@H](C)[C@@H](CN(C)CC2CC2)Oc2ccc(NC(=O)C3CCCCC3)cc2CC1=O` gave E-selectin induc 0, C2C12 statin 17 and DENV2 CPE inconclusive.
`CSc1ccc(Cl)c(C(=O)NCCOc2cc(C)ccc2C(C)C)c1` gave C2C12 statin -5 and DENV2 CPE 1.
For CO[C@@H]1CN(C)C(=O)c2cc(NC(C)=O)ccc2OC[C@H](C)N(Cc2nccs2)C[C@@H]1C the results were E-selectin induc 0, C2C12 statin 3 and DENV2 CPE 59*.
O=C(CN1CCOCC1)N1CCCCN2[C@H](CO)[C@H](c3ccc(C#Cc4ccccc4)cc3)[C@@H]2C1 was read as E-selectin induc 0 and DENV2 CPE 31*.
Screening COc1ccc(S(=O)(=O)N(C)C[C@@H]2Oc3ccc(NC(=O)CCC(F)(F)F)cc3CC(=O)N([C@@H](C)CO)C[C@H]2C)cc1 returned E-selectin induc 0, C2C12 statin 6 and DENV2 CPE 25*.
For Cc1ccc(S(=O)(=O)N(C)C[C@H]2OCCCC[C@H](C)Oc3ccc(NC(=O)Nc4ccc(C(F)(F)F)cc4)cc3C(=O)N([C@H](C)CO)C[C@H]2C)cc1 the results were DENV2 CPE -4.
Screening O=C(C1CCC1)N1C[C@H]2[C@@H](c3ccccc31)[C@H](CO)N2C(=O)c1ccccc1 returned E-selectin induc 0, C2C12 statin -8 and DENV2 CPE 4.
NC(=O)c1cc2cc(Cl)ccc2oc1=O was read as C2C12 statin -3.
For COCC(=O)N1[C@H](CO)[C@H]2c3ccccc3N(C(=O)c3cccnc3)C[C@H]21 the results were E-selectin induc 0, C2C12 statin 5 and DENV2 CPE 59*.
For CCc1nnc(SCC(=O)Nc2ccc(C(C)=O)cc2)nc1CC the results were C2C12 statin 113*.
`C[C@H](CO)N1C[C@H](C)[C@H](CN(C)S(=O)(=O)c2ccccc2)Oc2c(NC(=O)c3nc4ccccc4s3)cccc2C1=O` gave E-selectin induc 0, C2C12 statin 17 and DENV2 CPE -14.
O=C(/C=C/c1ccc(Cl)cc1)NC(=S)Nc1ccccc1C(=O)O was read as DENV2 CPE 23*.
For CC(CCc1ccccc1)NC(=O)CN1CCN(Cc2ccccc2)C1=O (centres undefined) the results were C2C12 statin 0.
Screening O=C(C1CCCC1)N1CC[C@@H]2[C@H]1c1cc(C#Cc3ccc(F)cc3)ccc1N[C@@H]2CO returned E-selectin induc 0 and DENV2 CPE -6.
COc1ccc(OC)c(NC(=O)c2ccc(Cl)cc2)c1 was read as C2C12 statin -7 and DENV2 CPE -3.
`CC(C)NC(=O)Nc1ccc2c(c1)CC(=O)N([C@H](C)CO)C[C@H](C)[C@@H](CN(C)C(=O)Nc1ccccc1)O2` gave E-selectin induc 1, C2C12 statin -8 and DENV2 CPE 10.
`O=C(Cc1ccccn1)N1CC2(C1)[C@@H](c1ccccc1)[C@@H](CO)N2C(=O)c1ccncc1` gave E-selectin induc 0 and DENV2 CPE 5.
Screening COCC(=O)N1C[C@@H](C)[C@@H](OC)CN(C)C(=O)c2cc(NC(=O)c3ccc(OC)cc3)ccc2OC[C@H]1C returned E-selectin induc 0, C2C12 statin 1 and DENV2 CPE 34*.
`CC(C)NCC(=O)NC12CC3CC(CC(C3)C1)C2` gave C2C12 statin -6.
